ChEMBL document CHEMBL1909603, “Synthesis of novel N-(2-hydroxy-2-p-tolylethyl)-amide and N-(2-oxo-2-p-tolylethyl)-amide derivatives and their antidyslipidemic and antioxidant activity” (2011)

Tests used:
Type in all cases: functional
[1] = Antioxidant activity assessed as xanthine-xanthine oxidase generated superoxide anion scavenging at 200 mg/ml after 30 mins by NBT reduction assay
How it was run: (§1)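 Enzymic superoxide generation with xanthine, xanthine oxidase (0.04 U) and nitroblue tetrazolium in 100 mM phosphate buffer pH 8.2, with or without sample. Incubated at 37 °C for 30 min, then stopped with glacial acetic acid. Formazan read at 560 nm. Percent inhibition calculated using ε 7.2 × 10³ M/cm.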

Rattus norvegicus [2] = test: Antihyperlipidemic activity in Charles Foster rat assessed as reduction of triton WR-1339-induced plasma phospholipid level at 100 mg/kg, po after 18 hrs; parameters: scale not given: the % may be the effect or the level left
How it was run: (§2)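 Male Charles Foster rats (100–150 g), six per group. Triton WR-1339 400 mg/kg ip with simultaneous oral dosing at 100 mg/kg, given as a gum acacia (0.2% w/v) suspension in water. Diet was withdrawn. Vehicle went to the control and triton groups. At 18 h, under thiopentone anaesthesia, retro-orbital blood was taken into EDTA and spun at 4 °C. Plasma diluted 1:3 in saline. TC, TG and PL measured by enzymatic kits. Mean SD.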

Rattus norvegicus [3] = test: Antihyperlipidemic activity in Charles Foster rat assessed as reduction of triton WR-1339-induced plasma protein level at 100 mg/kg, po after 18 hrs; parameters: scale not given: the % may be the effect or the level left
Rattus norvegicus [4] = test: Antihyperlipidemic activity in Charles Foster rat assessed as reduction of triton WR-1339-induced plasma post heparin lipolytic activity assessed per mL of plasma at 100 mg/kg, po after 18 hrs; parameters: scale not given: the % may be the effect or the level left
How it was run: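 Male Charles Foster rats (100–150 g), six per group. Triton WR-1339 400 mg/kg ip together with an oral 100 mg/kg dose in gum acacia suspension. Diet was withdrawn and vehicle controls were included. At 18 h, EDTA plasma was taken from retro-orbital blood. Post-heparin lipolytic activity was measured spectrophotometrically as nmol free fatty acid formed/h/ml plasma. Mean SD.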

Rattus norvegicus [5] = test: Antihyperlipidemic activity in Charles Foster rat assessed as reduction of triton WR-1339-induced plasma triglyceride level at 100 mg/kg, po after 18 hrs; parameters: scale not given: the % may be the effect or the level left; how it was run: as §2
Rattus norvegicus [6] = test: Antihyperlipidemic activity in Charles Foster rat assessed as reduction of triton WR-1339-induced plasma total cholesterol level at 100 mg/kg, po after 18 hrs; parameters: scale not given: the % may be the effect or the level left; how it was run: as §2
[7] = Antioxidant activity against microsomal lipid peroxidation assessed as malondialdehyde formation at 200 mg/ml after 90 mins by thiobarbituric acid method
[8] = Antioxidant activity assessed as xanthine-xanthine oxidase generated superoxide anion scavenging at 100 mg/ml after 30 mins by NBT reduction assay; how it was run: as §1
[9] = Antioxidant activity assessed as hydroxyl radical scavenging activity by measuring malondialdehyde formation at 200 mg/ml after 90 mins by thiobarbituric acid method
How it was run: (§3)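 Non-enzymic hydroxyl radical generation: deoxyribose 2.8 mM, FeSO4 2 mM, sodium ascorbate 2.0 mM and H2O2 2.8 mM in 50 mM KH2PO4 pH 7.4, with or without sample. Incubated at 37 °C for 90 min alongside reference samples and reagent blanks. MDA measured spectrophotometrically by the thiobarbituric acid method.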

[10] = Antioxidant activity assessed as hydroxyl radical scavenging activity by measuring malondialdehyde formation at 100 mg/ml after 90 mins by thiobarbituric acid method; how it was run: as §3
[11] = Antioxidant activity against microsomal lipid peroxidation assessed as malondialdehyde formation at 100 mg/ml after 90 mins by thiobarbituric acid method

SMILES	Activity [1] [%]	Activity (Rattus norvegicus [2]) [%]	Activity (Rattus norvegicus [3]) [%]	Activity (Rattus norvegicus [4]) [%]	Activity (Rattus norvegicus [5]) [%]	Activity (Rattus norvegicus [6]) [%]	Activity [7] [%]	Activity [8] [%]	Activity [9] [%]	Activity [10] [%]	Activity [11] [%]
Oc1ncnc2[nH]ncc12	69	–	–	–	–	–	–	–	–	–	–
COc1ccc(CC(=O)NCC(=O)c2ccc(C)cc2)cc1OC	–	14	14	12	12	10	–	–	–	–	–
Cc1ccc(C(=O)CNC(=O)c2ccc(Cl)c([N+](=O)[O-])c2)cc1	–	5	9	8	9	4	–	–	–	–	–
Cc1ccc(C(O)CNC(=O)Cc2cccnc2)cc1 (racemic)	31	22	23	19	25	23	29	17	29	17	22
Cc1ccc(C(=O)CNC(=O)/C=C/c2ccccc2O)cc1	–	10	8	10	9	11	–	–	–	–	–
Cc1ccc(C(O)CNC(=O)/C=C/c2ccccc2O)cc1 (mixture of isomers)	–	7	8	5	9	8	–	–	–	–	–
Cc1ccc(C(=O)CNC(=O)c2cccnc2)cc1	–	6	4	6	2	4	–	–	–	–	–
COc1ccc([C@@H](O)CNC(=O)/C=C/c2ccccc2)cc1 [AEGELINE]	25	23	24	14	22	24	–	19	22	18	–
COc1cc(/C=C/C(=O)NCC(=O)c2ccc(C)cc2)ccc1O	–	6	10	13	10	5	–	–	–	–	–
Cc1ccc(C(=O)CNC(=O)Cc2ccc(F)cc2)cc1	–	15	19	6	11	14	–	–	–	–	–
Cc1ccc(C(O)CNC(=O)/C=C/c2ccc(Cl)c(Cl)c2)cc1 (racemic)	–	13	15	14	14	16	–	–	–	–	–
OC[C@@H](O)[C@@H](O)[C@H](O)[C@H](O)CO	–	–	–	–	–	–	–	–	45	–	–
Cc1ccc(C(=O)CNC(=O)/C=C/c2ccc(Cl)c(Cl)c2)cc1	–	12	13	6	12	12	–	–	–	–	–
Cc1ccc(C(=O)CNC(=O)CCc2cccnc2)cc1	31	24	21	20	22	24	29	24	33	19	19
Cc1ccc(C(O)CNC(=O)c2ccc(Cl)c([N+](=O)[O-])c2)cc1 (racemic)	–	7	11	8	11	5	–	–	–	–	–
Cc1ccc(C(=O)CNC(=O)/C=C/c2ccc(O)cc2)cc1	31	23	20	19	21	22	29	17	29	17	22
Cc1ccc(C)c(OCCCC(C)(C)C(=O)O)c1 [GEMFIBROZIL]	–	36	31	23	31	33	–	–	–	–	–
Cc1ccc(C(O)CNC(=O)/C=C/c2ccc(O)cc2)cc1 (mixture of isomers)	–	9	8	7	9	7	–	–	–	–	–
Cc1ccc(C(=O)CNC(=O)/C=C/c2ccc(OS(=O)(=O)c3ccc(C)cc3)cc2)cc1	–	9	6	7	4	7	–	–	–	–	–
Cc1ccc(C(=O)CNC(=O)Cc2cccnc2)cc1	–	7	7	8	5	7	–	–	–	–	–
Cc1c(C)c2c(c(C)c1O)CC[C@@](C)(CCC[C@H](C)CCC[C@H](C)CCCC(C)C)O2	–	–	–	–	–	–	63	–	–	–	–
COc1cc(/C=C/C(=O)NCC(O)c2ccc(C)cc2)ccc1O (mixture of isomers)	32	22	21	21	23	24	23	21	27	18	19
